Data from ChEMBL document CHEMBL4680078, “Inhibitors of the Cysteine Synthase CysM with Antibacterial Potency against Dormant Mycobacterium tuberculosis” (J Med Chem, 2016).
Activity calls are given as the source filed them. The calls are words filed in the database; no cut-off is given here.

Tests used:
[1] = system: Mycobacterium tuberculosis; test: Antimycobacterial activity against Mycobacterium tuberculosis H37Rv assessed as inhibition of microbial growth incubated for 5 days by alamar blue assay; type: functional; conditions: 120 h, time 5 day
[2] = Binding affinity to Mycobacterium tuberculosis CysK2 by PLP fluorescence-based screening assay
J774.A1 = test: Cytotoxicity in mouse J774.A1 cells assessed as reduction in cell viability at 10 uM incubated for 72 hrs by Cell-titer-Glo assay; type: cell-based; conditions: j774.a1, 72 h
[3] = Binding affinity to Mycobacterium tuberculosis CysM expressed in Escherichia coli strain BL21 (DE3) incubated for 5 mins by PLP fluorescence-based screening assay
In short: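 Binding measured by the rise in fluorescence emission of the enzyme-bound PLP cofactor on ligand binding, using recombinant CysM at 2 µM. Kd obtained by fitting the ligand concentration dependence to a 1:1 binding-site model. Affinities approaching sub-µM are limited by protein concentration.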

[4] = system: Mycobacterium tuberculosis; test: Inhibition of Mycobacterium tuberculosis CysM expressed in Escherichia coli strain BL21 (DE3) assessed as reduction in amino-acrylate intermediate formation by measuring residual enzyme activity at 100 uM incubated for 5 mins in presence of OPS by spectrophotometry
In short: (§1)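 Orthogonal activity assay with recombinant CysM, following formation of the α-aminoacrylate intermediate in the first half-reaction with OPS. Apparent first-order rate constants (kobs) determined. Only residual activities below 20% are reliably quantified; >20% remaining activity is reported as a limit.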

HepG2 = test: Cytotoxicity in human HepG2 cells assessed as reduction in cell viability at 10 uM incubated for 72 hrs by Cell-titer-Glo assay; type: cell-based; conditions: hepg2, 72 h
[5] = system: Mycobacterium tuberculosis; test: Inhibition of Mycobacterium tuberculosis CysM expressed in Escherichia coli strain BL21 (DE3) assessed as apparent first-order rate constant for the formation of the alpha-aminoacrylate intermediate at 100 uM incubated for 5 mins in presence of OPS by spectrophotometry; in short: as §1
[6] = system: Mycobacterium tuberculosis; test: Selectivity index, ratio of Kd for binding affinity to Mycobacterium tuberculosis CysK2 to Kd for binding affinity to Mycobacterium tuberculosis CysM expressed in Escherichia coli strain BL21 (DE3)
SH-SY5Y = test: Cytotoxicity in human SH-SY5Y cells assessed as reduction in cell viability at 10 uM incubated for 72 hrs by Cell-titer-Glo assay; type: cell-based
[7] = Binding affinity to Mycobacterium tuberculosis CysK1 by PLP fluorescence-based screening assay
[8] = system: Mycobacterium tuberculosis; test: Selectivity index, ratio of Kd for binding affinity to Mycobacterium tuberculosis CysK1 to Kd for binding affinity to Mycobacterium tuberculosis CysM expressed in Escherichia coli strain BL21 (DE3)
THP-1 = test: Cytotoxicity in human THP-1 cells assessed as reduction in cell viability at 10 uM incubated for 72 hrs by Cell-titer-Glo assay; type: cell-based; conditions: thp-1, 72 h
[9] = target: T1, Cystathionine beta-synthase (Homo sapiens) (UniProt P35520); test: (§2) Binding affinity to human CBS by PLP fluorescence-based screening assay
T1 sequence (whole entry): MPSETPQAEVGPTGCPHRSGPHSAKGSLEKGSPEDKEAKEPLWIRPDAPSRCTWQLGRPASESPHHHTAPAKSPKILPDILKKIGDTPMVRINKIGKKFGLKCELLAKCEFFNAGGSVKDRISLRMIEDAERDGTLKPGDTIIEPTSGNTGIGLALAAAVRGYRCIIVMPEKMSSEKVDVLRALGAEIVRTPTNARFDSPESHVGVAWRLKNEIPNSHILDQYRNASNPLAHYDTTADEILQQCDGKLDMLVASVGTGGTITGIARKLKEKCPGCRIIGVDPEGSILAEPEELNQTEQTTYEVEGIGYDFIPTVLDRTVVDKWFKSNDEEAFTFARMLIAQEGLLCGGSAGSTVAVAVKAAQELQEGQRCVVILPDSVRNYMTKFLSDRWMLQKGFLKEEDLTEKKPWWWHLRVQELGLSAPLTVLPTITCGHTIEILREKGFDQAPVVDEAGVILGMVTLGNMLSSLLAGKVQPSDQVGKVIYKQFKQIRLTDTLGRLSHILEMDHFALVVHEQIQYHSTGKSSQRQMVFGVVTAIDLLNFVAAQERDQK

[10] = system: Mycobacterium tuberculosis; test: Antimycobacterial activity against Mycobacterium tuberculosis H37Rv grown under nutrient starvation condition assessed as reduction in nonreplicating cells count incubated for 7 days at 10 ug/ml; type: functional; conditions: for Activity: dose 10.0 µg/ml, time 7.0 day; for log(activity): dose 10 µg/ml, time 7 day
[11] = Binding affinity to Mycobacterium tuberculosis CysM by ITC analysis
[12] = Selectivity index, ratio of Kd for binding affinity to human CBS to Kd for binding affinity to Mycobacterium tuberculosis CysM expressed in Escherichia coli strain BL21 (DE3)
[13] = Stability in presence of cysteine assessed as compound degradation incubated for 24 hrs by HPLC analysis; type: physicochemical
[14] = Stability in presence of cysteine assessed as compound degradation incubated for 24 hrs by spectroscopy analysis; type: physicochemical
[15] = system: Mycobacterium tuberculosis; test: Bactericidal activity against Mycobacterium tuberculosis H37Rv grown under nutrient starvation condition assessed as reduction in nonreplicating cells count incubated for 7 days at 10 ug/ml in presence of 0.2 mM cysteine; type: functional, organism-based; conditions: dose 10.0 µg/ml, time 7.0 day
In short: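 Nutrient-starved, nonreplicating H37Rv culture exposed to compound at 10 µg/ml alongside added L-cysteine (series 0.0, 0.05, 0.2, 0.5 mM) and an untreated control. Viable bacteria counted by most probable number (MPN) assay. Run in triplicate.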

[16] = target: T2, Cystathionine beta-synthase (Homo sapiens, UniProt P35520); test: as §2
T2 sequence (P35520 whole entry): T1 sequence (whole entry)

[17] = Stability in presence of cysteine assessed as compound degradation incubated for 24 hrs by mass-spectrometry; type: physicochemical

CO[C@H]1/C=C/O[C@@]2(C)Oc3c(C)c(O)c4c(O)c(c(/C=N/N5CCN(C)CC5)c(O)c4c3C2=O)NC(=O)/C(C)=C\C=C\[C@H](C)[C@H](O)[C@@H](C)[C@@H](O)[C@@H](C)[C@H](OC(C)=O)[C@@H]1C [RIFAMPIN]
MIC [1]: 0.5 µM

O=C(Nc1cccc(C(=O)O)c1)Nc1cccc(-c2ccccc2)c1
Kd [2]: 22.6 µM | MIC [1]: 18.8 µM | Activity (J774.A1): Non-Toxic | Kd ([3]; read-out: Kd): 1.7 µM | Activity [4]: 0.6% | Activity (HepG2): Non-Toxic | K [5]: 0.24 min⁻¹ | Ratio [6]: 15 | Activity (SH-SY5Y): Non-Toxic | Kd [7]: 96.8 µM | Ratio [8]: > 80 | Activity (THP-1): Non-Toxic | Activity [9]: inactive

COc1ccc(NC(=O)Nc2cccc(C(=O)O)c2)cc1
MIC [1]: 21.8 µM | Activity [10]: inactive | Kd ([3]; read-out: Kd): 11.3 µM | Activity [4]: 9.9% | K [5]: 3.84 min⁻¹

O=C(Nc1ccc(Cl)c(Cl)c1)Nc1ccc(C(=O)O)cc1O
Kd [3]: Not Active | K [5]: > 20 min⁻¹

O=C(Nc1ccc(Cl)cc1)Nc1cccc(C(=O)O)c1
MIC [1]: 21.5 µM | Activity [10]: inactive | Activity (J774.A1): Non-Toxic | Kd [11]: 3.4 µM | Activity [4]: 0.6% | Activity (HepG2): Non-Toxic | K [5]: 0.24 min⁻¹ | Activity (SH-SY5Y): Non-Toxic | Activity (THP-1): Non-Toxic

NNC(=O)c1ccncc1 [ISONIAZID]
MIC [1]: 0.4 µM | log(activity) [10]: 1

O=C(Nc1ccc(-c2cccc(Cl)c2Cl)cc1)Nc1cccc(C(=O)O)c1
Activity (J774.A1): Non-Toxic | Activity (HepG2): Non-Toxic | Activity (SH-SY5Y): Non-Toxic | Activity (THP-1): Non-Toxic

O=C(NCc1ccc(Cl)c(Cl)c1)Nc1cccc(C(=O)O)c1
Kd ([3]; read-out: Kd): > 300 µM | K [5]: > 20 min⁻¹

O=C(Nc1cccc(-c2ccccc2)c1)Nc1ccc(O)c(C(=O)O)c1
Activity (J774.A1): Non-Toxic | Kd [11]: 2.2 µM | Activity [4]: 0.6% | Activity (HepG2): Non-Toxic | K [5]: 0.23 min⁻¹ | Activity (SH-SY5Y): Non-Toxic | Activity (THP-1): Non-Toxic

O=C(Nc1ccc([N+](=O)[O-])cc1)Nc1cccc(C(=O)O)c1
MIC [1]: 20.7 µM | Activity [10]: inactive | Kd ([3]; read-out: Kd): 10.5 µM | Activity [4]: 5.7% | K [5]: 2.22 min⁻¹

O=C(O)c1cccc(NC(=S)Nc2ccc(Cl)cc2)c1
Kd ([3]; read-out: Kd): > 300 µM | K [5]: > 20 min⁻¹

CC(=O)c1ccc(NC(=O)Nc2cccc(C(=O)O)c2)cc1
Kd ([3]; read-out: Kd): 111 µM | K [5]: > 20 min⁻¹

O=C(Nc1cccc(C(=O)O)c1)Nc1ccc(Cl)c(Cl)c1
Kd [2]: 30.1 µM | MIC [1]: 9.6 µM | log(activity) [10]: 3 | Ratio [12]: 300 | Activity (J774.A1): Non-Toxic | Kd [11]: 0.32 µM | Activity [4]: 0.3% | Stabilty [13]: Unstable | Activity (HepG2): Non-Toxic | Stabilty [14]: Unstable | K [5]: 0.1 min⁻¹ | Activity [15]: inactive | Ratio [6]: 15 | Activity (SH-SY5Y): Non-Toxic | Kd [7]: 241 µM | Ratio [8]: > 80 | Activity (THP-1): Non-Toxic | Kd [16]: 94 µM | Stabilty [17]: Unstable

O=C(Nc1ccc(Br)cc1)Nc1cccc(C(=O)O)c1
MIC [1]: 18.6 µM | Activity [10]: inactive | Activity (J774.A1): Non-Toxic | Kd [11]: 1.4 µM | Activity [4]: 1.2% | Activity (HepG2): Non-Toxic | K [5]: 0.48 min⁻¹ | Activity (SH-SY5Y): Non-Toxic | Activity (THP-1): Non-Toxic

Cc1ccc(C(=O)Nc2cccc(C(=O)O)c2)cc1
Kd [3]: Not Active | K [5]: > 20 min⁻¹

O=C(Nc1ccccc1)Nc1cccc(C(=O)O)c1
Kd ([3]; read-out: Kd): 12.9 µM | Activity [4]: 2.6% | K [5]: 1.02 min⁻¹

O=C(Nc1ccc(Cl)c(Cl)c1)Nc1ccc(O)c(C(=O)O)c1
Kd [3]: Not Active | K [5]: > 20 min⁻¹

O=C(Nc1ccc(C(=O)O)c(O)c1)Nc1ccc(Cl)c(Cl)c1
Kd [3]: Not Active | K [5]: > 20 min⁻¹

O=C(Nc1cccc(-c2ccccc2)c1)Nc1ccc(C(=O)O)c(O)c1
MIC [1]: 2.2 µM | log(activity) [10]: 3 | Kd ([3]; read-out: Kd): 4.5 µM | Activity [4]: 1.2% | K [5]: 0.48 min⁻¹ | Activity [15]: inactive

O=C(Nc1cccc(-c2nnn[nH]2)c1)Nc1ccc(Cl)c(Cl)c1
Kd [3]: Not Active | K [5]: > 20 min⁻¹

O=C(O)c1cccc(NS(=O)(=O)c2ccc(Cl)c(Cl)c2)c1
Kd [3]: Not Active | K [5]: > 20 min⁻¹

Cc1ccc(NC(=O)Nc2cccc(C(=O)O)c2)cc1
MIC [1]: 23.1 µM | Kd ([3]; read-out: Kd): 8 µM | Activity [4]: 4.9% | K [5]: 1.92 min⁻¹
